In data set [1] the target is T1, Acetylcholinesterase (Homo sapiens, UniProt P22303). Nature of the data set: Inhibition of AChE in human erythrocytes using acetylthiocholineiodide as substrate pre-incubated for 10 mins followed by substrate addition and measured for 6 mins by DTNB reagent based Ellman's method. Type of data set: cell-based, Erythrocyte. In general terms: DTNB colorimetry detects thiols as they appear.

The target in data set [2] is T2, Cholinesterase (Homo sapiens, UniProt P06276). Nature of the data set: Inhibition of BuChE in human serum using butyrylthiocholineiodide as substrate pre-incubated for 10 mins followed by substrate addition and measured for 6 mins by DTNB reagent based Ellman's method. Type of data set: cell-free. The method in brief:
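AChE from human erythrocytes at 0.25 U/ml in 20 mM HEPES pH 8 with 0.1% Triton X-100, or BuChE from human serum at 0.25 U/ml in 0.1% gelatine. Substrate ATCI or BTCI at […], DTNB […], in 0.1 M PBS pH 7.4. Enzyme and inhibitor (DMSO stock, five concentrations) preincubated 10 min, then substrate added; rate followed 6 min at 37 °C. Non-enzymatic blank subtracted. Triplicates; IC50 from log concentration–percent inhibition curves.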

Data set [3] addresses T1, Acetylcholinesterase. The data set is described as follows: Inhibition of AChE (unknown origin) by DTNB reagent based Ellman's method. In a few lines:
(§1)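 Ellman assay with DTNB read at 412 nm. AChE from human erythrocytes at 0.25 U/ml in 20 mM HEPES pH 8 with 0.1% Triton X-100, or BuChE from human serum at 0.25 U/ml in 0.1% gelatine. Substrate ATCI or BTCI at […], DTNB […], in 0.1 M PBS pH 7.4. Enzyme and inhibitor (DMSO stock, five concentrations) preincubated 10 min, then substrate added; rate followed 6 min at 37 °C. Non-enzymatic blank subtracted. Triplicates; IC50 from log concentration–percent inhibition curves.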

In data set [4] the target is T2, Cholinesterase. The data set is described as follows: Inhibition of BuChE (unknown origin) by DTNB reagent based Ellman's method. In a few lines: as §1
Data set [5] can be described thus: Permeability of the compound measured after 16 hrs by PAMPA-BBB assay. For orientation: In PAMPA a lipid-coated filter parts donor from acceptor wells.
The nature of data set [6]: Neuroprotective activity in human MC65 cells cultured in TC-deficient medium assessed as inhibition of TC-deficiency induced oxidative stress by measuring increase in cell viability at 60 to 80 uM measured after 12 hrs by MTT assay relative to cells cultured in tetracycline containing medium. Type of data set: functional. The note with it: dose 60-80 µM. The method in brief: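 MC65 cells grown in MEM, PBS-washed and resuspended in MEM, then seeded at 5×10⁴ cells/well with or without TC. Compounds (80–1 μM) added to TC-free wells and incubated 12 h at 37 °C. MTT (5 mg/ml) added for a further 4 h; formazan dissolved in DMSO:H₂O 1:1 and read at 570 nm. Viability expressed as % of +TC control. Triplicate wells, three runs.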

For data set [7], the target named is T1, Acetylcholinesterase. Nature of the data set: Non-competitive inhibition of AChE in human erythrocytes measured at 2 mins interval for 10 mins by Dixon plot analysis. The format is cell-based, Erythrocyte. The method in brief:
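Human AChE kinetics in the Ellman DTNB assay. Inhibitor at 25, 50 and 100 nM, each with six ATCI concentrations, against an inhibitor-free series. Activity read every 2 min over 10 min. Km and Vmax from Michaelis–Menten non-linear regression; mechanism from Lineweaver–Burk plots; Ki from Dixon plot over four inhibitor concentrations and from slope/intercept replots. Triplicate.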

T1 sequence (P22303 whole entry): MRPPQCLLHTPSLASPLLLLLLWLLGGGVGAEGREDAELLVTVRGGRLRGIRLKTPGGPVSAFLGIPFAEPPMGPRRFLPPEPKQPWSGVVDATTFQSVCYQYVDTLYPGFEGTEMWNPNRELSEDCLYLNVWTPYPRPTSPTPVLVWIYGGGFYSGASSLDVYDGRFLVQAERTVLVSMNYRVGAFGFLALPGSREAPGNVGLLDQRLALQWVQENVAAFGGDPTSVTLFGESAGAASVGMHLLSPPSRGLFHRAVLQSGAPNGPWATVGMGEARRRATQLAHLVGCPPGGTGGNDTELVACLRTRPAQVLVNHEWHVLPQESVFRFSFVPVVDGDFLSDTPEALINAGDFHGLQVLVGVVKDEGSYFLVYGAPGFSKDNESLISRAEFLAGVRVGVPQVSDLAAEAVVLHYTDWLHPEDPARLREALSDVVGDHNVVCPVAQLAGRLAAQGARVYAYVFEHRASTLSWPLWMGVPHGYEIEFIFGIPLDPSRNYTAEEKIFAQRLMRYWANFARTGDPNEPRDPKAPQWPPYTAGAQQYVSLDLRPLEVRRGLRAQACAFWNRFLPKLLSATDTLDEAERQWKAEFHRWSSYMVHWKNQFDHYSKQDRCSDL
T2 sequence (P06276 whole entry): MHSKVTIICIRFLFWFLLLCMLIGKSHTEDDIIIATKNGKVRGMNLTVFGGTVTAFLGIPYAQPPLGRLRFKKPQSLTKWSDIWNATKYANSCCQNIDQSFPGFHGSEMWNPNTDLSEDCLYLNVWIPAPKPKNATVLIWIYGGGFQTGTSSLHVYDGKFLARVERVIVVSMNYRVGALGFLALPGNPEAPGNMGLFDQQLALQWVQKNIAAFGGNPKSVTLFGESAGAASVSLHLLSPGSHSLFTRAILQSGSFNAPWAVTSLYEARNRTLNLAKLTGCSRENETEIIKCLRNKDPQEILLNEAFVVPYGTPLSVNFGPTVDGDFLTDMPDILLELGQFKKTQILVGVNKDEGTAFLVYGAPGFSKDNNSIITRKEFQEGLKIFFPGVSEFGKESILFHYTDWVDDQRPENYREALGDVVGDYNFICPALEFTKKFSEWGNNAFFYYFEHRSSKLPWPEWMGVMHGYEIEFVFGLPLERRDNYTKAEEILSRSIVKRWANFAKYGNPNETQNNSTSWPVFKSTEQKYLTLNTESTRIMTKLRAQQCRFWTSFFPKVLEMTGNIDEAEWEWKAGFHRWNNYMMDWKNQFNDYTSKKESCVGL

Usually IC50 stands for the concentration that inhibits the measured activity by half. Higher therefore signals weaker potency in that assay. For the compound `CCOC(=O)c1c(C)nc(N2CCN(S(=O)(=O)c3ccc(NC(C)=O)c(OC)c3)CC2)nc1-c1ccccc1`, the results for the IC50 against Acetylcholinesterase [1] and on Cholinesterase [2] were 79 nM and 184 nM, respectively.
Consider `CCc1ccc(NC(=O)COc2c(Cl)cc(Cl)cc2S(=O)(=O)N2CCN(C(=O)c3ccco3)CC2)cc1`, for which the IC50 was 5540 nM against Acetylcholinesterase [3] and 9150 nM at Cholinesterase [4].
With `CCOC(=O)c1c(C)nc(N2CCN(S(=O)(=O)c3ccc(NC(C)=O)cc3)CC2)nc1-c1ccccc1`, the values for the IC50 on Acetylcholinesterase [1] and on Cholinesterase [2] were 118 nM and more than 200 nM, respectively.
Take `CCOC(=O)c1c(C)nc(N2CCN(S(=O)(=O)c3ccc(N)cc3)CC2)nc1-c1ccc(OC)cc1`: the values for the IC50 at Acetylcholinesterase [1] and on Cholinesterase [2] were 71.9 nM and 192 nM, respectively.
The like results for `CCOC(=O)c1c(C)nc(N2CCN(S(=O)(=O)c3ccc(N)c(F)c3)CC2)nc1-c1ccccc1` were, in that order, more than 200 nM and more than 200 nM.
The like results for `CCOC(=O)c1c(C)nc(N2CCN(S(=O)(=O)c3ccc(NC(C)=O)c(OC)c3)CC2)nc1-c1ccc(OC)cc1` were, in that order, 79.3 nM and 194 nM.
On the same counts, the results for `CCOC(=O)c1c(C)nc(N2CCN(S(=O)(=O)c3ccc(N)c(Cl)c3)CC2)nc1-c1ccccc1` are 79.1 nM and 137 nM.
Take `CCOC(=O)c1c(C)nc(N2CCN(S(=O)(=O)c3ccc(N)c(Cl)c3)CC2)nc1-c1ccc(OC)cc1`: the IC50 on Acetylcholinesterase [1] turned out to be 77.9 nM; against Cholinesterase [2], 178 nM.
The like results for `CCOC(=O)c1c(C)nc(N2CCN(S(=O)(=O)c3ccc(N)c(OC)c3)CC2)nc1-c1ccccc1` were, in that order, 84.6 nM and 184 nM.
On the same counts, the results for `CCOC(=O)c1c(C)nc(N2CCN(S(=O)(=O)c3ccc(NC(C)=O)c(F)c3)CC2)nc1-c1ccc(OC)c(OC)c1` are 76.5 nM and 186 nM.
On the same counts, the results for `CCOC(=O)c1c(C)nc(N2CCN(S(=O)(=O)c3ccc(NC(C)=O)c(Cl)c3)CC2)nc1-c1ccccc1` are 144 nM and 156 nM.
In general, Papp refers to the rate of passage across a membrane or cell layer, normalised by area and donor concentration. A high value points to fast passage. `CCOC(=O)c1c(C)nc(N2CCN(S(=O)(=O)c3ccc(N)c(Cl)c3)CC2)nc1-c1ccc(OC)c(OC)c1`: the Papp at 16 h in data set [5] was determined as 23.7 ×10⁻⁶ cm/s. Further, the IC50 on Acetylcholinesterase [1] came to 51.4 nM; on Cholinesterase [2], 153 nM.
For the compound `CCOC(=O)c1c(C)nc(N2CCN(S(=O)(=O)c3ccc(NC(C)=O)cc3)CC2)nc1-c1ccc(OC)cc1`, the 50% inhibitory concentration (IC50) was 132 nM against Acetylcholinesterase [1] and more than 200 nM against Cholinesterase [2].
On the same counts, the results for `CCOC(=O)c1c(C)nc(N2CCN(S(=O)(=O)c3ccc(N)cc3)CC2)nc1-c1ccc(OC)c(OC)c1` are 68 nM and more than 200 nM.
On the same counts, the results for `CCOC(=O)c1c(C)nc(N2CCN(S(=O)(=O)c3ccc(NC(C)=O)c(F)c3)CC2)nc1-c1ccccc1` are 97.4 nM and 194 nM.
A word on the Ki: it is a measure of affinity in units of concentration, obtained from inhibition or displacement. High values mean lower affinity, low ones higher affinity. For `CCOC(=O)c1c(C)nc(N2CCN(S(=O)(=O)c3ccc(NC(C)=O)c(Cl)c3)CC2)nc1-c1ccc(OC)c(OC)c1`, the Activity in data set [6] turned out to be 99.41%. In addition, the Papp at 16 h in data set [5] is 24.3 ×10⁻⁶ cm/s. The IC50 turned out to be 47.3 nM against Acetylcholinesterase [1] and 159 nM at Cholinesterase [2]. The compound further gave a Ki at Acetylcholinesterase [7] of 8 nM.
`CCOC(=O)c1c(C)nc(N2CCN(S(=O)(=O)c3ccc(N)cc3)CC2)nc1-c1ccccc1`: the half-maximal inhibitory concentration (IC50) against Acetylcholinesterase [1] and against Cholinesterase [2] was more than 200 nM throughout.
As to `CCOC(=O)c1c(C)nc(N2CCN(S(=O)(=O)c3ccc(N)c(F)c3)CC2)nc1-c1ccc(OC)cc1`, the figures for the IC50 against Acetylcholinesterase [1] and against Cholinesterase [2] were 101 nM and 157 nM, respectively.
The like results for `CCOC(=O)c1c(C)nc(N2CCN(S(=O)(=O)c3ccc(NC(C)=O)c(Cl)c3)CC2)nc1-c1ccc(OC)cc1` were, in that order, 87.6 nM and more than 200 nM.
On the same counts, the results for `CCOC(=O)c1c(C)nc(N2CCN(S(=O)(=O)c3ccc(N)c(OC)c3)CC2)nc1-c1ccc(OC)c(OC)c1` are 85.6 nM and more than 200 nM.
For the compound `CCOC(=O)c1c(C)nc(N2CCN(S(=O)(=O)c3ccc(NC(C)=O)c(F)c3)CC2)nc1-c1ccc(OC)cc1`, the IC50 at Acetylcholinesterase [1] came out at 91.9 nM; against Cholinesterase [2], 168 nM.
For `CCOC(=O)c1c(C)nc(N2CCN(S(=O)(=O)c3ccc(NC(C)=O)c(OC)c3)CC2)nc1-c1ccc(OC)c(OC)c1`, the concentration for half-maximal inhibition (IC50) against Acetylcholinesterase [1] is 79.2 nM; at Cholinesterase [2] it was more than 200 nM.
`CCOC(=O)c1c(C)nc(N2CCN(S(=O)(=O)c3ccc(N)c(F)c3)CC2)nc1-c1ccc(OC)c(OC)c1`: the IC50 on Acetylcholinesterase [1] came to 66.1 nM; against Cholinesterase [2], 177 nM.
The like results for `CCOC(=O)c1c(C)nc(N2CCN(S(=O)(=O)c3ccc(NC(C)=O)cc3)CC2)nc1-c1ccc(OC)c(OC)c1` were, in that order, 88.8 nM and 167 nM.
On the same counts, the results for `CCOC(=O)c1c(C)nc(N2CCN(S(=O)(=O)c3ccc(N)c(OC)c3)CC2)nc1-c1ccc(OC)cc1` are 68.5 nM and 187 nM.

The values above are taken from ChEMBL document CHEMBL4732210, “Discovery of new phenyl sulfonyl-pyrimidine carboxylate derivatives as the potential multi-target drugs with effective anti-Alzheimer's action: Design, synthesis, crystal structure and in-vitro biological evaluation” (Eur J Med Chem, 2021).
